ChEMBL document CHEMBL1156154, “Heterocyclic fused pyridone carboxylic acid M(1) positive allosteric modulators” (Bioorg Med Chem Lett, 2010)
Active and inactive are the calls of the source. The rule behind the calls is not given here.

Legend:
[1] = target: T1, Muscarinic acetylcholine receptor M1 (Homo sapiens) (UniProt P11229); experiment: Positive allosteric modulator activity at human muscarinic M1 receptor expressed in CHO cells assessed as effect on acetylcholine-induced intracellular calcium mobilization by FLIPR assay relative to acetylcholine; format: functional, cell-based
T1 sequence (whole entry): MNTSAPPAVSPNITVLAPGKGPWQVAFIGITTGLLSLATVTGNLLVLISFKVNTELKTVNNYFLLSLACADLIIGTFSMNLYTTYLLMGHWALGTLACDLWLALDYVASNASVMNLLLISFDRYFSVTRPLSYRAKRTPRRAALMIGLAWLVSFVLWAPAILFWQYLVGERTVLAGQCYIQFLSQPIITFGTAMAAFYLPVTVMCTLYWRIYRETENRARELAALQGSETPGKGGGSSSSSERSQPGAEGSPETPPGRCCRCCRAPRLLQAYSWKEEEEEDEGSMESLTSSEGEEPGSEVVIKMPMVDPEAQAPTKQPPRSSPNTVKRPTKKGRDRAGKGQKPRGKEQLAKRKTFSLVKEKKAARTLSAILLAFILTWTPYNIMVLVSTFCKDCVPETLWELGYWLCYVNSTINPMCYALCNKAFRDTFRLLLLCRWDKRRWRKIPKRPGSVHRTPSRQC
Procedure, shortened: (§1)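 CHO cells expressing human M1 were run with an EC20 concentration of acetylcholine. Calcium mobilization was read on a FLIPR384. Potency is reported as the inflection point. Percent max is the compound plus EC20 ACh response relative to the maximal acetylcholine effect.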

[2] = target: Muscarinic acetylcholine receptor M3 (Homo sapiens) (UniProt P20309); experiment: Positive allosteric modulator activity at human muscarinic M3 receptor expressed in CHO cells assessed as effect on acetylcholine-induced intracellular calcium mobilization by FLIPR assay; format: functional, cell-based
Muscarinic acetylcholine receptor M3 (Homo sapiens), sequence (P20309 whole entry, looked up): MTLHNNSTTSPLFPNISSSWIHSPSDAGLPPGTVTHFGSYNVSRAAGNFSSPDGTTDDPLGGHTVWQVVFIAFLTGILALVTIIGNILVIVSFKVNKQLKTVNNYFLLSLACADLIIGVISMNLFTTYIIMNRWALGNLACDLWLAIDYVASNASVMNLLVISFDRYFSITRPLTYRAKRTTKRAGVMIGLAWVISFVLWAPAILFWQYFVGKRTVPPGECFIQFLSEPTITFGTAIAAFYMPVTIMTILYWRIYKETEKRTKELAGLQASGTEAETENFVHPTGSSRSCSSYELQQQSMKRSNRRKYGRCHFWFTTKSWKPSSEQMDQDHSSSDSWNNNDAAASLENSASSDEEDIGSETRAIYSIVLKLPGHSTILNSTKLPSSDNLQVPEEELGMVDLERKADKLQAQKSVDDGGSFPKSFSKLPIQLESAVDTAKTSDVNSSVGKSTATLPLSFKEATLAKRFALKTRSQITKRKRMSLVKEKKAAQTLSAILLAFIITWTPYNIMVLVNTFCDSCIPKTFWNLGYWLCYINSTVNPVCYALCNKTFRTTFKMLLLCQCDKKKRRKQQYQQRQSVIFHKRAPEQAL

[3] = target: T2, Muscarinic acetylcholine receptor M2 (Homo sapiens) (UniProt P08172); experiment: Positive allosteric modulator activity at human muscarinic acetylcholine M2 receptor expressed in CHO cells assessed as effect on acetylcholine-induced intracellular calcium mobilization by FLIPR assay; format: functional, cell-based
T2 sequence (whole entry): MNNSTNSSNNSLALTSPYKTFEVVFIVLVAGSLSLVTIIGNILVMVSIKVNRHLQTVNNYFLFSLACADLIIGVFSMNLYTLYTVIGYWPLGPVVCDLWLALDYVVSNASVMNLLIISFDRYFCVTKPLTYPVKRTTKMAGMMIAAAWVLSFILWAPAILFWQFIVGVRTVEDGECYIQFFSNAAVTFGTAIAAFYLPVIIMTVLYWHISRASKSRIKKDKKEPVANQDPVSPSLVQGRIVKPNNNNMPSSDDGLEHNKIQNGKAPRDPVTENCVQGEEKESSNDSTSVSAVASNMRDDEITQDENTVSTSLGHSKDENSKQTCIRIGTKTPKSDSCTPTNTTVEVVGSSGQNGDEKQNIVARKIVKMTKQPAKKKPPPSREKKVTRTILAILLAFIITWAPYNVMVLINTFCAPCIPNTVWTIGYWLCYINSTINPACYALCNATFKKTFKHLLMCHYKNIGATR

[4] = target: T3, Muscarinic acetylcholine receptor M4 (Homo sapiens) (UniProt P08173); experiment: Positive allosteric modulator activity at human muscarinic M4 receptor expressed in CHO cells assessed as effect on acetylcholine-induced intracellular calcium mobilization by FLIPR assay; format: functional, cell-based
T3 sequence (whole entry): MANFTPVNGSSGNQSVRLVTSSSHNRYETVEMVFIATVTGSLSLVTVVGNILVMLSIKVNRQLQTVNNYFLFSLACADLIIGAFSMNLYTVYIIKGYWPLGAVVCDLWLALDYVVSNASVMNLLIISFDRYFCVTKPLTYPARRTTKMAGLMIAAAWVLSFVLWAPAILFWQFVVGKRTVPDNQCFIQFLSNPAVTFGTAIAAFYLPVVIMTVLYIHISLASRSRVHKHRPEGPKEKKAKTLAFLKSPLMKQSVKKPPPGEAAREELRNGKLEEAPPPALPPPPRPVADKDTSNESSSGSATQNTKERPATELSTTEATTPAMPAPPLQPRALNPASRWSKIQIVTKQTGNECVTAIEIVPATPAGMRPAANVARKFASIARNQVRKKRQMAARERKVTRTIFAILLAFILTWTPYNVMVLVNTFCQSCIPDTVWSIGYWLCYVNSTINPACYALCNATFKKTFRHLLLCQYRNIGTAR

[5] = target: T1, Muscarinic acetylcholine receptor M1 (Homo sapiens); experiment: Positive allosteric modulator activity at human muscarinic M1 receptor expressed in CHO cells assessed as effect on acetylcholine-induced intracellular calcium mobilization by FLIPR assay; format: functional, cell-based; procedure, shortened: as §1
[6] = Plasma protein binding in rat serum by equilibrium dialysis method
[7] = Plasma protein binding in human serum by equilibrium dialysis method

Row | SMILES | Emax [1] [%] | Activity [2] | Activity [3] | Activity [4] | IP [5] [µM] | fraction unbound [6] | fraction unbound [7]
1 | O=C(O)c1cn(Cc2ccc(-c3ccccc3)cc2)c2nnccc2c1=O | 34 | inactive | inactive | inactive | 5.95 |  | 
2 | CN(C)c1ccc(-c2ccc(Cn3cc(C(=O)O)c(=O)c4sccc43)nc2)cn1 |  | inactive | inactive | inactive | 0.5 |  | 
3 | O=C(O)c1cn(Cc2ccc(-n3cccn3)cc2)c2ncccc2c1=O |  | inactive | inactive | inactive | 0.81 | 0.048 | 0.061
4 | O=C(O)c1cn(Cc2ccc(-c3ccccc3)cc2)c2sccc2c1=O | 78 | inactive | inactive | inactive | 0.37 | 0.004 | 0.007
5 | O=C(O)c1cn(Cc2ccc(-c3ccccc3)cc2)c2csnc2c1=O | 76 | inactive | inactive | inactive | 3.35 |  | 
6 | O=C(O)c1cn(Cc2ccc(-c3ccccc3)cc2)c2ncccc2c1=O | 56 | inactive | inactive | inactive | 0.58 | 0.003 | 0.008
7 | O=C(O)c1cn(Cc2ccc(-c3ccccc3)cc2)c2ccccc2c1=O | 92 | inactive | inactive | inactive | 0.21 |  | 
8 | O=C(O)c1cn(Cc2ccc(-c3cccnc3)cn2)c2ccsc2c1=O |  | inactive | inactive | inactive | 1.05 |  | 
9 | O=C(O)c1cn(Cc2ccc(-c3ccccc3)cc2)c2cnccc2c1=O | 62 | inactive | inactive | inactive | 0.43 |  | 
10 | O=C(O)c1cn(Cc2ccc(-c3ccccc3)cc2)c2nccnc2c1=O | 96 | inactive | inactive | inactive | 0.78 | 0.023 | 0.023
11 | O=C(O)c1cn(Cc2ccc(-c3ccccc3)cc2)c2cccnc2c1=O | 92 | inactive | inactive | inactive | 1.38 |  | 
12 | COc1ccc(-c2ccc(Cn3cc(C(=O)O)c(=O)c4sccc43)nc2)cn1 |  | inactive | inactive | inactive | 2 |  | 
13 | O=C(O)c1cn(Cc2ccc(-c3ccccc3)cc2)c2nsnc2c1=O | 69 | inactive | inactive | inactive | 3.5 |  | 
14 | Nc1cccc(-c2ccc(Cn3cc(C(=O)O)c(=O)c4sccc43)nc2)c1 |  | inactive | inactive | inactive | 0.038 | 0.099 | 0.117
15 | O=C(O)c1cn(Cc2ccc(-c3ccccc3)cc2)c2ccncc2c1=O | 4 | inactive | inactive | inactive | > 100 |  | 
16 | Cc1ccnn1-c1ccc(Cn2cc(C(=O)O)c(=O)c3cccnc32)cc1 |  | inactive | inactive | inactive | 17.9 |  | 
17 | O=C(O)c1cn(Cc2ccc(-c3ccccc3)cc2)c2ncncc2c1=O | 48 | inactive | inactive | inactive | 87.2 |  | 

Other lines, results leading:

Row | Emax [1] [%] | Activity [2] | Activity [3] | Activity [4] | IP [5] [µM] | fraction unbound [6] | fraction unbound [7] | SMILES
18 |  | inactive | inactive | inactive | 0.57 |  |  | O=C(O)c1cn(Cc2ccc(-c3cccnc3)cc2)c2ccsc2c1=O
19 |  | inactive | inactive | inactive | 1.03 |  |  | Cc1cn(-c2ccc(Cn3cc(C(=O)O)c(=O)c4ccncc43)cc2)cn1
20 |  | inactive | inactive | inactive | 0.56 |  | 0.012 | Cc1ccn(-c2ccc(Cn3cc(C(=O)O)c(=O)c4cccnc43)cc2)n1
21 |  | inactive | inactive | inactive | 0.15 | 0.009 | 0.066 | Cn1cc(-c2ccc(Cn3cc(C(=O)O)c(=O)c4sccc43)cc2)cn1
22 |  | inactive | inactive | inactive | 0.6 |  |  | O=C(O)c1cn(Cc2ccc(-c3ccncc3)cc2)c2ccsc2c1=O
23 |  | inactive | inactive | inactive | 1.14 |  |  | O=C(O)c1cn(Cc2ccc(-n3cccn3)cc2)c2cnccc2c1=O
24 |  | inactive | inactive | inactive | 0.34 | 0.052 | 0.233 | Cc1cn(-c2ccc(Cn3cc(C(=O)O)c(=O)c4cccnc43)cc2)cn1
25 |  | inactive | inactive | inactive | 1.66 |  |  | O=C(O)c1cn(Cc2ccc(-c3ccsc3)cn2)c2ccsc2c1=O
26 |  | inactive | inactive | inactive | 0.51 |  |  | Cc1ccn(-c2ccc(Cn3cc(C(=O)O)c(=O)c4sccc43)cc2)n1
27 | 90 | inactive | inactive | inactive | 0.15 | 0.008 | 0.013 | O=C(O)c1cn(Cc2ccc(-c3ccccc3)cc2)c2ccsc2c1=O
28 |  | inactive | inactive | inactive | 0.81 |  |  | O=C(O)c1cn(Cc2ccc(-c3ccnc(Cl)c3)cn2)c2ccsc2c1=O
29 |  | inactive | inactive | inactive | 13 |  |  | Cc1ccnn1-c1ccc(Cn2cc(C(=O)O)c(=O)c3ccncc32)cc1
30 |  | inactive | inactive | inactive | 0.24 | 0.259 | 0.199 | O=C(O)c1cn(Cc2ccc(-n3ccnc3)cc2)c2ccsc2c1=O
